Screens deposited in PubChem by several laboratories.
ABCB6 inh MLPCN = human ABCB6 transporter inhibition | Q9NP58 | K562-ABCB6 porphyrin accumulation, flow cytometry, 1 h; hits give low values | fluorescence ratio to DMSO, % at 10 µM | 360,000 compounds, 0.19% hits | AID 602162;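 active = fluorescence ratio to DMSO below 75%, the collection mean minus 3 SD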;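 note: signal is porphyrin accumulated inside mitochondria; 100% equals median channel fluorescence of DMSO control wells; lower ratio means ABCB6 inhibition with less porphyrin fluorescence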
NRP1-CendR mod = alters CendR peptide binding to human NRP-1 | O14786 | FAM-RPARPAR peptide binding to NRP-1, fluorescence polarization | inhibition, % at 25 µM | 360,000 compounds, 0.85% hits;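 active = inhibition or corrected inhibition above about 18%, plus a signal ratio from 0.5 to 1.5, limit read from the data, passing the limit was not always enough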
Target sequence (O14786 whole entry, looked up): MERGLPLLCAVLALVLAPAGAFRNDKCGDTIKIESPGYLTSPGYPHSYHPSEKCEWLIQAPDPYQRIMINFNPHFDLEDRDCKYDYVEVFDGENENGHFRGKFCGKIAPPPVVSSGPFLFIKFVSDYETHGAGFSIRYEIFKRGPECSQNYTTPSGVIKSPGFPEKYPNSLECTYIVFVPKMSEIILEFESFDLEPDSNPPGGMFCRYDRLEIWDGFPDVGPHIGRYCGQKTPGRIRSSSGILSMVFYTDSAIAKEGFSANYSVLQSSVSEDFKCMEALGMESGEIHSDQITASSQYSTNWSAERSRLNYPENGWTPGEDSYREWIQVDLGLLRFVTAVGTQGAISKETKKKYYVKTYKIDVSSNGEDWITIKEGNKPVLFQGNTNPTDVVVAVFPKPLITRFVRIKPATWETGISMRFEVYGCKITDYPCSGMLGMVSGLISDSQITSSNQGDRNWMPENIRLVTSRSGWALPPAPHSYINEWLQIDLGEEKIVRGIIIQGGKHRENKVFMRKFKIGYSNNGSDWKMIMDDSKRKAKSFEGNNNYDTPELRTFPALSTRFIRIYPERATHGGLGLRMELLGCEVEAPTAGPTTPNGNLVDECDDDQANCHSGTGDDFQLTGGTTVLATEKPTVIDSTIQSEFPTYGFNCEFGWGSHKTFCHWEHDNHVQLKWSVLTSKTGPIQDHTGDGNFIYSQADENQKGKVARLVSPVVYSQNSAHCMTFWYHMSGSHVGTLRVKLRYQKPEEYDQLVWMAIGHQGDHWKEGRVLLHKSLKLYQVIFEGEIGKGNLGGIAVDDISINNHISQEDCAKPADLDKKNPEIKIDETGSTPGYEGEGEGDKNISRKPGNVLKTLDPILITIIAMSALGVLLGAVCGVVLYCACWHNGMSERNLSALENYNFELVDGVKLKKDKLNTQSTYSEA
Granule exo inh = blocks lytic granule exocytosis; TALL-104 LAMP-1 surface exposure, flow cytometry; cells stimulated with thapsigargin and PMA; inhibition, % at 10 µM; 360,000 compounds, 0.66% hits;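 active = inhibition above about 55%, limit read from the data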
ATG4B inh = ATG4B (human) cysteine protease inhibition; Q9Y4P1; ATG4B cleavage of LC3-PLA2, NBD-HPC fluorescence, 1 h; inhibition, % at 8.33 µM; 340,000 compounds, 0.51% hits; AID 504462; in the data active = inhibition above about 40%
Arrestin-AP2 inh = human beta-arrestin and AP2 interaction inhibition. 340,000 compounds, 0.31% hits. AID 504490. FITC-arrestin peptide / GST-AP2 beads, flow cytometry; AP2 beta2 appendage carries R879A mutation. inhibition, % at 10 µM;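 active = inhibition above a set limit, near 3 SD of compounds lacking own fluorescence, cut at about 54% in these data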;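 note: plate controls were DMSO wells for no effect and 5 µM unlabelled arrestin peptide for full effect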
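System: GST-AP2 R879A glutathione beads; medium: PBS, Tween 20 0.05%, BSA 0.1%; reagent: fluorescein-tagged arrestin peptide at 50 nM final; schedule: pre-incubation 12 min, peptide binding 1 h, room temperature; detection: flow cytometry, FL1 (488/535 nm); read-out: inhibition as reduced fluorescein signal on beads, percent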
Myeloid diff MLP = compounds promoting myeloid differentiation; ER-HoxA9 myeloid progenitors, lysozyme-GFP differentiation, flow cytometry; calls only at 10 µM; 360,000 compounds, 1% hits; AID 624256;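 active = normalized GFP-positive differentiation at or above the plate's own cutoff, the solvent-only control mean plus 3 SD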;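 note: cells exposed to compound for four days before flow analysis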
Starred values were filed as active, the others as inactive; i = inactive; ? = inconclusive; . = no result given; + = active, no number. This is a sample that favours compounds with a hit; in the whole collection about 3.3% have one here.

SMILES	ABCB6 inh MLPCN	NRP1-CendR mod	Granule exo inh	ATG4B inh	Arrestin-AP2 inh	Myeloid diff MLP
CC(=O)Nc1ccc(NC(=O)CSc2nc3[nH]ncc3c(=O)n2-c2ccccc2)cc1	105	2	3	-2	-13	?
CC(=O)NS(=O)(=O)c1ccc(N=NN2CCCCCC2)cc1	97	3	-4	0	30	i
COC(=O)C(Cc1ccccc1)NCC(=O)Nc1cccc(Cl)c1C (stereo unspecified)	95	-3	-6	4	-6	i
CCOC(=O)/C(N=Nc1ccc2c(c1)OCO2)=C(\C)O	106	6	0	0	-3	i
Cc1cccc(C(=O)NCC(=O)OC(C)C(=O)Nc2ccc(Cl)cn2)c1 (stereo unspecified)	103	14	0	-1	27	i
CCN1C/C(=C\c2cccc([N+](=O)[O-])c2)C(=O)/C(=C/c2cccc([N+](=O)[O-])c2)C1	89	8	83*	-7	0	i
Oc1ccccc1CC=NC1CCCCC1	145	-14	-2	10	-1	+
CN1C[C@@H]2[C@@H]3C(=O)N(C)C(=O)[C@@H]3[C@](Cc3ccccc3)(C1=O)N2C(=O)c1ccccc1	96	16	2	-5	8	+
CC1(C)CC(=O)C2=C(C1)N(c1ccccc1)C(=O)C2(O)C(F)(F)F (stereo unspecified)	95	17	5	-2	2	i
CCOC(=O)/C=C1\NC(=O)CS1	95	28*	-2	-13	-4	i
Cc1ccc(F)cc1NC(=O)CSc1nc(Nc2ccccc2)nc(N2CCOCC2)n1	91	8	-3	2	41	+
COc1ccc(NC(=O)CN(C)S(=O)(=O)c2ccccc2)cc1	88	9	0	8	-5	i
Cc1ncc([N+](=O)[O-])n1CCOC(=O)NC(NCc1ccccc1Cl)C(Cl)(Cl)Cl (stereo unspecified)	95	38*	-2	-13	8	i
CC(Sc1nnc(Nc2ccccc2)s1)C(=O)Nc1nc(-c2ccccc2)cs1 (stereo unspecified)	135	-7	4	-18	18	+
N#Cc1ccccc1Cn1cc(/C=N/Nc2ccc([N+](=O)[O-])cn2)c2ccccc21	468	-38	0	-6	0	+
Cc1ccc(C(=O)N/C(=C\c2ccc(-c3ccccc3[N+](=O)[O-])o2)C(=O)NCCCN2CCOCC2)cc1	94	26*	91*	-11	-4	i
COc1cc(OC)cc(-c2c(C#Cc3ccsc3)c3cc(-c4ccc(C(N)=O)cc4)ccc3n2C)c1	92	2	94*	-1	15	i
CC1(C)OC(=O)C2=C(C[C@@H](C3CCCCC3)O[C@H]2c2ccc(F)cc2)O1	93	-3	-2	.	.	i
O=C(c1cccc([N+](=O)[O-])c1)N1CCN(c2cccc(Cl)c2)CC1	98	2	1	2	35	+
CCOC(=O)[C@H]1[C@H]2COc3ccccc3[C@@H]2N2C(=O)CNC(=O)[C@@]12C	99	12	-12	-3	3	+
COc1ccc(S(=O)(=O)N(CC(=O)O)c2ccccn2)cc1	107	16	-2	4	10	i
Cc1cccc(C)c1N1CCN(C(=O)N2CCCCC2)CC1	106	0	-1	-1	7	i
OCCCc1n[nH]c(=S)n1-c1ccccc1	98	23*	0	-5	5	i
CCCCN1C(=O)C(CC(=O)NCCCCc2ccccc2)CC(C(=O)N(C)C)=C1C (stereo unspecified)	98	-2	-1	.	.	i
Fc1ccc(Br)cc1C1C=C(c2ccc(Br)cc2)Nc2ncnn21 (stereo unspecified)	90	8	10	0	5	i
SMILES	ABCB6 inh MLPCN	NRP1-CendR mod	Granule exo inh	ATG4B inh	Arrestin-AP2 inh	Myeloid diff MLP
CC(Oc1cccc(Cl)c1)C(=O)Nc1ccc(S(=O)(=O)N(C)C2CCN(C)CC2)cc1 (stereo unspecified)	101	8	-2	-2	-2	+
COCCNC(=O)c1cc(-c2ccccc2)nn1CC1CC(c2cccc([N+](=O)[O-])c2)=NO1 (stereo unspecified)	96	31*	2	-2	8	i
COC(=O)C(CC(=O)c1ccc(C)cc1)n1nc(C)cc1C (stereo unspecified)	101	12	57*	2	-11	i
CC(Oc1cccc(Cl)c1)C(=O)Nc1ccccc1N1CCCCC1 (stereo unspecified)	98	28*	2	-3	-2	i
CCc1nnc(SCC(=O)Nc2ccc(N3CCOCC3)cc2)n1C	102	18	3	2	-16	i
O=C(O)CC(Cn1[nH]nnc1=S)c1ccccc1 (stereo unspecified)	91	8	-1	-2	-32	+
COc1ccc2cc(C(c3nnnn3C3CCCC3)N3CCOCC3)c3nnnn3c2c1 (stereo unspecified)	96	-5	-4	-5	-3	i
CCC(=O)c1ccc(OC(=O)Cc2ccc(OC)cc2)cc1	100	-3	4	4	37	i
COc1cc(Cn2nnc3ccccc32)cc(Br)c1O	92	23*	-4	2	15	i
CCN(C[C@H]1N[C@@](CC)(C(=O)OC)[C@H]2C(=O)N(Cc3ccccc3)C(=O)[C@@H]12)C(=O)Nc1ccc(C)cc1	103	-8	-5	1	4	+
CC1(C(=O)NS(=O)(=O)c2ccccc2Cl)CCN1C(=O)Cc1ccccc1 (stereo unspecified)	99	2	-7	.	.	i
COc1ccc(NC(=S)N2CCC(NC(=O)c3ccc(OC)cc3)CC2)cc1	74*	10	0	-6	22	i
CC(=O)Nc1cccc(-c2ccnc3c2CC(C)(C(=O)NCCC(F)(F)F)O3)c1 (stereo unspecified)	144	-5	-4	.	.	+
COc1ccccc1NC(=O)CSc1nnc(-c2ccccn2)n1Cc1ccco1	96	-5	-3	-7	2	i
O=C(CSc1nnnn1-c1ccc(C(=O)O)cc1)NC1CC1	98	7	-2	0	22	i
COc1cc(OC)nc(C(NC(=O)C2CCN(Cc3ccc(Oc4ccccc4)cc3)CC2)c2ccc(F)cc2)n1 (stereo unspecified)	93	-1	27	.	.	i
CCC(=O)N1CCc2cc(OC)c(OC)cc2C1COc1ccc(C(=O)OC)cc1 (stereo unspecified)	97	6	31	-9	0	i
